Laboratory results: ChEMBL document CHEMBL1124463, “Retinobenzoic acids. 3. Structure-activity relationships of retinoidal azobenzene-4-carboxylic acids and stilbene-4-carboxylic acids” (1989)
Active and inactive are the calls of the source. No cut-off for these calls is given here.

System: HL-60
Assay: The ability to induce differentiation of human promyelocytic leukemia HL-60 cell line to mature granulocyte was determined in a NBT reduction assay; IA= Inactive at >10e-6
Assay type: functional, cell-based
Conditions: not given
Outline: (§1)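 HL-60 cells in RPMI1640 with 5% FCS, ethanol stocks at 0.2 mM, final ethanol <0.5%, seeded at ~8 × 10^4 cells/mL and exposed 4 days across 5 orders of concentration. Cells were then incubated 20 min at 37 °C with an equal volume of PBS containing 0.2% NBT and 200 ng/mL TPA. Formazan-positive cells were counted (≥200 cells). ED50 from NBT data; ≥3 repeats.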

Row | SMILES | ED50
1 | CCc1cccc(/N=N/c2ccc(C(=O)O)cc2)c1 | inactive

System: HL-60
Assay: Activity to differentiate HL-60 cells relative to that of retinoic acid
Assay type: functional, Homo sapiens
Conditions: not given
Outline: (§2)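 HL-60 cells from suspension culture in RPMI1640 with 5% FCS and antibiotics, 37 °C, 5% CO2. Compounds were dissolved in ethanol at 0.2 mM (stock), with final ethanol below 0.5%, and added to cells seeded at about 8 × 10^4 cells/mL for 4 days. Retinoic acid was run concurrently. Value is the ED50 ratio of retinoic acid to compound, with ED50 taken from NBT-reduction data.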

Row | SMILES | Relative activity
2 | C/C(=C\c1ccc(C(=O)O)cc1)c1ccc(C(C)C)c(C(C)C)c1 | 15

System: HL-60
Assay: The ability to induce differentiation of human promyelocytic leukemia HL-60 cell line to mature granulocyte was determined in a NBT reduction assay; IA= Inactive
Assay type: functional, cell-based
Conditions: not given
Outline: as §1

Row | SMILES | ED50
3 | CC(C)c1ccccc1/N=N/c1ccc(C(=O)O)cc1 | inactive
4 | O=C(O)c1ccc(/N=N/c2ccccc2)cc1 | inactive
5 | CCc1ccc(C2(C)OC2c2ccc(C(=O)O)cc2)cc1CC (stereo unspecified) | inactive
6 | C/C(=C\c1ccc(C(=O)O)cc1)c1ccc(C)c(C)c1 | inactive
7 | C/C(=C\c1ccc(C(=O)O)cc1)c1ccc(C(C)(C)C)cc1 | inactive
8 | CC(C)c1ccc(C(C)C)c(/N=N/c2ccc(C(=O)O)cc2)c1 | inactive
9 | Cc1cccc(/N=N/c2ccc(C(=O)O)cc2)c1 | inactive
10 | CC(C)(C)c1ccc(/C=C/c2ccc(C(=O)O)cc2)cc1 | inactive

System: HL-60
Assay: The ability to induce differentiation of human promyelocytic leukemia HL-60 cell line to mature granulocyte was determined in a NBT reduction assay; Maximum cellular response to compound is less than half of that of retinoic acid.
Assay type: functional
Conditions: read-out: ED50 (the source's name)
Outline: as §1

Row | EC50 | SMILES
11 | 6.6 nM | CC1(C)CCC(C)(C)c2cc3c(cc21)C=C(c1ccc(C(=O)O)cc1)C3

System: HL-60
Assay: The ability to induce differentiation of HL-60 cells relative to that of retinoic acid
Assay type: functional, Homo sapiens
Conditions: not given
Outline: as §2

Row | SMILES | Relative activity
12 | CC1(C)CCC(C)(C)c2cc(C3(C)OC3c3ccc(C(=O)O)cc3)ccc21 (stereo unspecified) | 0.65
13 | CC(C)(C)c1cccc(/C=C/c2ccc(C(=O)O)cc2)c1 | 13
14 | CC(C)(C)c1ccc(C2OC2c2ccc(C(=O)O)cc2)cc1 (stereo unspecified) | < 0.01
15 | C/C(=C\c1ccc(C(=O)O)cc1)c1ccc2c(c1)C(C)(C)CCC2(C)C | 90
16 | CC1(C)CCC(C)(C)c2cc(/C(=C/c3ccc(C(=O)O)cc3)C(F)(F)F)ccc21 | 5.7
17 | O=C(O)c1ccc(/N=N/c2cccc(-c3ccccc3)c2)cc1 | <0.1
18 | CC1(C)CCC(C)(C)c2cc(/N=[N+](\[O-])c3ccc(C(=O)O)cc3)ccc21 | 1960
19 | CCc1ccc(/N=N/c2ccc(C(=O)O)cc2)cc1CC | 0.53
20 | CC(C)(C)c1cccc(C2OC2c2ccc(C(=O)O)cc2)c1 (stereo unspecified) | < 0.01
21 | CC(C)c1ccc(/N=N/c2ccc(C(=O)O)cc2)c(C(C)C)c1 | <0.1
22 | CC1=C(/C=C/C(C)=C/C=C/C(C)=C/C(=O)O)C(C)(C)CCC1 [TRETINOIN] | 100
23 | CC(C)c1cc(/N=N/c2ccc(C(=O)O)cc2)cc(C(C)C)c1 | 0.22
24 | CC(C)c1cccc(/N=N/c2ccc(C(=O)O)cc2)c1 | 0.29
25 | CC1(C)CCC(C)(C)c2cc(/C=C/c3ccc(C(=O)O)cc3)ccc21 | 260
26 | CC(C)c1ccc(/N=N/c2ccc(C(=O)O)cc2)cc1 | <0.1
27 | CCc1ccc(/C(C)=C/c2ccc(C(=O)O)cc2)cc1CC | 2.2
28 | CC1(C)CCC(C)(C)c2cc3c(cc21)CC/C3=C\c1ccc(C(=O)O)cc1 | 570
29 | O=C(O)c1ccc(/N=N/c2cccc(C3CCCCC3)c2)cc1 | 0.68
30 | CC1(C)CCOc2ccc(/N=N/c3ccc(C(=O)O)cc3)cc21 | 3.5
31 | CC1(C)CCC(C)(C)c2cc(CCc3ccc(C(=O)O)cc3)ccc21 | 2.7
32 | CC1(C)CCC(C)(C)c2cc(C3OC3c3ccc(C(=O)O)cc3)ccc21 (stereo unspecified) | 22
33 | CC(C)(C)c1cccc(/N=N/c2ccc(C(=O)O)cc2)c1 | 0.36
34 | CC1(C)CCSc2ccc(/N=N/c3ccc(C(=O)O)cc3)cc21 | 2.1
35 | CC1(C)CCC(C)(C)c2cc(/N=N/c3ccc(C(=O)O)cc3)ccc21 | 130
36 | CCc1cccc(/N=N/c2ccc(C(=O)O)cc2)c1 | <0.1
37 | CC(C)c1ccc(/N=N/c2ccc(C(=O)O)cc2)cc1C(C)C | 39
38 | CC1(C)CCC(C)(C)c2cc3oc(-c4ccc(C(=O)O)cc4)cc3cc21 | 120
39 | CC1(C)CCC(C)(C)c2cc(C(=O)C(=O)c3ccc(C(=O)O)cc3)ccc21 | 3.9

System: HL-60
Assay: The ability to induce differentiation of human promyelocytic leukemia HL-60 cell line to mature granulocyte
Assay type: functional
Conditions: read-out: ED50 (the source's name)
Outline: as §1

Row | SMILES | EC50
40 | C/C(=C\c1ccc(C(=O)O)cc1)c1ccc2c(c1)C(C)(C)CCC2(C)C | 2.5 nM
41 | CC(C)(C)c1cccc(C2OC2c2ccc(C(=O)O)cc2)c1 (stereo unspecified) | > 1000 nM
42 | CC(C)c1cccc(/N=N/c2ccc(C(=O)O)cc2)c1 | 380 nM
43 | CC1(C)CCC(C)(C)c2cc(/C=C/c3ccc(C(=O)O)cc3)ccc21 | 0.5 nM
44 | CC(C)c1ccc(/N=N/c2ccc(C(=O)O)cc2)cc1 | > 10000 nM
45 | CCc1ccc(/C(C)=C/c2ccc(C(=O)O)cc2)cc1CC | 87 nM
46 | O=C(O)c1ccc(/N=N/c2cccc(C3CCCCC3)c2)cc1 | 130 nM
47 | CC1(C)CCOc2ccc(/N=N/c3ccc(C(=O)O)cc3)cc21 | 130 nM
48 | CC1(C)CCC(C)(C)c2cc(CCc3ccc(C(=O)O)cc3)ccc21 | 130 nM
49 | CC1(C)CCC(C)(C)c2cc(C3OC3c3ccc(C(=O)O)cc3)ccc21 (stereo unspecified) | 4.3 nM
50 | CC1(C)CCSc2ccc(/N=N/c3ccc(C(=O)O)cc3)cc21 | 210 nM
51 | CC1(C)CCC(C)(C)c2cc(C(=O)C(=O)c3ccc(C(=O)O)cc3)ccc21 | 140 nM

The next lines start with the values.

Row | EC50 | SMILES
52 | 130 nM | CC1(C)CCC(C)(C)c2cc(C3(C)OC3c3ccc(C(=O)O)cc3)ccc21 (stereo unspecified)
53 | > 1000 nM | CC(C)(C)c1ccc(C2OC2c2ccc(C(=O)O)cc2)cc1 (stereo unspecified)
54 | 13 nM | C/C(=C\c1ccc(C(=O)O)cc1)c1ccc(C(C)C)c(C(C)C)c1
55 | 31 nM | CC1(C)CCC(C)(C)c2cc(/C(=C/c3ccc(C(=O)O)cc3)C(F)(F)F)ccc21
56 | > 10000 nM | O=C(O)c1ccc(/N=N/c2cccc(-c3ccccc3)c2)cc1
57 | 0.25 nM | CC1(C)CCC(C)(C)c2cc(/N=[N+](\[O-])c3ccc(C(=O)O)cc3)ccc21
58 | 220 nM | CCc1ccc(/N=N/c2ccc(C(=O)O)cc2)cc1CC
59 | > 10000 nM | CC(C)c1ccc(/N=N/c2ccc(C(=O)O)cc2)c(C(C)C)c1
60 | 2.4 nM | CC1=C(/C=C/C(C)=C/C=C/C(C)=C/C(=O)O)C(C)(C)CCC1 [TRETINOIN]
61 | 410 nM | CC(C)c1cc(/N=N/c2ccc(C(=O)O)cc2)cc(C(C)C)c1
62 | 0.2 nM | CC1(C)CCC(C)(C)c2cc3c(cc21)CC/C3=C\c1ccc(C(=O)O)cc1
63 | 400 nM | CC(C)(C)c1cccc(/N=N/c2ccc(C(=O)O)cc2)c1
64 | 2.3 nM | CC(C)c1ccc(/N=N/c2ccc(C(=O)O)cc2)cc1C(C)C
65 | 1.3 nM | CC1(C)CCC(C)(C)c2cc3oc(-c4ccc(C(=O)O)cc4)cc3cc21

System: HL-60
Assay: The ability to induce differentiation of human promyelocytic leukemia HL-60 cell line to mature granulocyte was determined in a NBT reduction assay; NA means inactive.
Assay type: functional, cell-based
Conditions: not given
Outline: as §1

Row | SMILES | ED50
66 | O=C(O)c1ccc(/C=C/c2ccccc2)cc1 | inactive
